Key:
[1] = target: Lck (Homo sapiens, UniProt P06239); assay: Photoaffinity-labeling; assay type: biochemical; details: for photolabeling of Lck in the presence of an ATP-competitive inhibitor of Lck: Figure S2, competition with ATP-competitive Lck inhibitor; for photolabeling efficiency of Lck (in words): compared with compound 1
Summary of the method: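 Commercial Lck photolabelled with biotin-tagged benzophenone ligands at 0, 3, 9, 18, 36, 90 and 180 µM. Western blot on PVDF: after blocking, streptavidin-HRP (1:10,000 in 3% non-fat milk/TBS-T) and ECL-Plus chemiluminescence. Bands quantified with background subtracted as 0%; 100% = maximal band of reference photoligand at 180 µM. EC50 from sigmoidal fit of triplicates (n = 3), with 95% CI.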

[2] = Decomposition of free photoligands under UV light; assay type: physicochemical; details: UV-A lamp λmax 350 nm, up to 30 min, HPLC
Summary of the method: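 Each probe at 30 µM in buffer was held on ice about 5 cm below six 15 W blacklight lamps (λmax 350 nm). Aliquots taken at 0, 10 and 30 min were analysed by RP-HPLC with UV detection at 280 nm. Intact probe concentration was estimated from chromatogram peak areas.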

Sequence of Lck (P06239 whole entry): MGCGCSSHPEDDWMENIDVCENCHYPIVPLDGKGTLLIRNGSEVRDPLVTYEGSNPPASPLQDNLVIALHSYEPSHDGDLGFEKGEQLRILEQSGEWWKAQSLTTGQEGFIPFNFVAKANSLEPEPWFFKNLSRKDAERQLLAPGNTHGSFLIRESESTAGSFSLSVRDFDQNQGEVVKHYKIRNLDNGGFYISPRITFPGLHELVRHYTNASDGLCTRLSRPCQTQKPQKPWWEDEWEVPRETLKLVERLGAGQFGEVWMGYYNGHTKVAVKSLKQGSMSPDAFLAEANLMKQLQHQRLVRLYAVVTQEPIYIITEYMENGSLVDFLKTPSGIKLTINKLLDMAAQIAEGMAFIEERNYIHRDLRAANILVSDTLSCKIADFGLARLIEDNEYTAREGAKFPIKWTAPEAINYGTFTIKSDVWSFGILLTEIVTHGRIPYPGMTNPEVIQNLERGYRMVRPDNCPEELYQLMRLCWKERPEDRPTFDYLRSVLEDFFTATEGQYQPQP

Row | Compound | photolabeling of Lck in the presence of an ATP-competitive inhibitor of Lck [1] | photolabeling efficiency of Lck (in words) [1] | decomposition of free ligand under UV (in words) [2]
1 | Nc1ncnc2c1ncn2CC(=O)N(CCNC(=O)CNC(=O)[C@H](Cc1ccc(C(=O)c2ccccc2)cc1)NC(=O)CCCNC(=O)CCCC[C@@H]1SC[C@@H]2NC(=O)N[C@@H]21)CC(=O)NCC(=O)O [Compound 1] | completely blocked | – | –
2 | Nc1ncnc2c1ncn2CC(=O)N(CCNC(=O)[C@@H](CO)NC(=O)[C@H](Cc1ccc(C(=O)c2ccccc2)cc1)NC(=O)CCCNC(=O)CCCC[C@@H]1SC[C@@H]2NC(=O)N[C@@H]21)CC(=O)NCC(=O)O [Compound 2] | completely blocked | comparable to that of 1 | –
3 | Nc1ncnc2c1ncn2CC(=O)N(CCNC(=O)[C@@H](CCC(=O)O)NC(=O)[C@H](Cc1ccc(C(=O)c2ccccc2)cc1)NC(=O)CCCNC(=O)CCCC[C@@H]1SC[C@@H]2NC(=O)N[C@@H]21)CC(=O)NCC(=O)O [Compound 3] | completely blocked | comparable to that of 1 | –
4 | Nc1ncnc2c1ncn2CC(=O)N(CCNC(=O)[C@H]1CCCN1C(=O)[C@H](Cc1ccc(C(=O)c2ccccc2)cc1)NC(=O)CCCNC(=O)CCCC[C@@H]1SC[C@@H]2NC(=O)N[C@@H]21)CC(=O)NCC(=O)O [Compound 4] | – | – | almost identical to that of 1
5 | Nc1ncnc2c1ncn2CC(=O)N(CCNC(=O)CCCNC(=O)[C@H](Cc1ccc(C(=O)c2ccccc2)cc1)NC(=O)CCCNC(=O)CCCC[C@@H]1SC[C@@H]2NC(=O)N[C@@H]21)CC(=O)NCC(=O)O [Compound 6] | completely blocked | – | –

From article PMC2581794 (Bioorganic & medicinal chemistry, 2008)
